Data on one molecule can be found in PMC10499740 (Advances in Therapy, 2023).

This series is described as follows: Plasma triptorelin concentration. The class given is in vivo, Chinese children. The following applies: human, im, 15 mg, SD. In outline: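 Children with CPP (age-limited, ≥20 kg) received 15 mg of the test compound's pamoate salt (delivering 11.25 mg) by intramuscular injection into the upper outer buttock on day 1 and months 3, 6 and 9. Sparse plasma sampling was done pre-dose, 4 h post-injection on day 1, at month 3 (pre-dose) and at month 6. Concentrations were measured by validated LC-MS/MS and reported as means.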

Structures are written as SMILES.

For `CC(C)C[C@H](NC(=O)[C@@H](Cc1c[nH]c2ccccc12)NC(=O)[C@H](Cc1ccc(O)cc1)NC(=O)[C@H](CO)NC(=O)[C@H](Cc1c[nH]c2ccccc12)NC(=O)[C@H](Cc1c[nH]cn1)NC(=O)[C@@H]1CCC(=O)N1)C(=O)N[C@@H](CCCNC(=N)N)C(=O)N1CCC[C@H]1C(=O)NCC(N)=O` [triptorelin], the level at 4 h was found to be 0.0476 ± 0.0239 µg/mL.
